The source made the active and inactive calls. The rule behind the calls is not given here.
Tests used:
HepG2 [1] = test: Disruption of mitochondrial membrane potential in human HepG2 cells at 10 uM after 12 hrs by JC1 staining-based fluorescent microscopic method; format: functional, cell-based
HepG2 [2] = test: Induction of apoptosis in human HepG2 cells assessed as upregulation of PARP levels at 8 to 12 uM after 24 hrs by Western blot method; format: functional, cell-based
HepG2 [3] = test: Induction of apoptosis in human HepG2 cells assessed as necrotic cells at 12 uM after 24 hrs by annexin V/[…] staining-based fluorescent microscopic method (reference value: 0.28%); format: functional
HepG2 [4] = test: Downregulation of CDC25C expression in human HepG2 cells after 48 hrs by Western blot method; format: functional, cell-based
HepG2 [5] = test: Downregulation of cyclin B1 expression in human HepG2 cells after 48 hrs by Western blot method; format: functional, cell-based
HepG2 [6] = test: Induction of apoptosis in human HepG2 cells assessed as increase in intracellular calcium release at 10 uM after 24 hrs by Fluo-3 AM dye-based fluorescence microscopic method
HepG2 [7] = test: Cell cycle arrest in human HepG2 cells assessed as accumulation at G2 phase at 8 uM after 48 hrs by propidium iodide staining-based flow cytometric method (reference value: 19.04%); format: functional
HepG2 [8] = test: Induction of morphological changes in human HepG2 cells at 10 uM after 12 hrs by Hoechst 33258 staining-based fluorescent microscopic method; format: functional, cell-based
Outline: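 Cells were treated on cover slips, fixed in 4% paraformaldehyde for 10 min and washed with PBS. They were stained with Hoechst 33258 for 5 min, washed again, and nuclei were examined by fluorescence microscopy (excitation 350 nm, emission 460 nm).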

HepG2 [9] = test: Induction of apoptosis in human HepG2 cells assessed as cell budding at 10 uM after 24 hrs by acridine orange/ethidium bromide staining-based fluorescent microscopic method; format: functional
Outline: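 Cells were plated at 5×10^4 cells/mL on sterile cover slips. Medium was replaced with fresh medium containing 10% FBS plus compound. After treatment, cover slips were inverted onto slides with acridine orange/ethidium bromide stain and viewed by fluorescence microscopy.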

HepG2 [10] = test: Cell cycle arrest in human HepG2 cells assessed as accumulation at G2/M phase after 48 hrs by propidium iodide staining-based flow cytometric method; format: functional
HepG2 [11] = test: Induction of apoptosis in human HepG2 cells assessed as early apoptotic cells at 10 uM after 24 hrs by annexin V/[…] staining-based fluorescent microscopic method (reference value: 6.50%); format: functional
HepG2 [12] = test: Induction of apoptosis in human HepG2 cells assessed as late apoptotic cells at 10 uM after 24 hrs by annexin V/[…] staining-based fluorescent microscopic method (reference value: 1.91%); format: functional
HepG2 [13] = test: Cell cycle arrest in human HepG2 cells assessed as accumulation at S phase at 8 uM after 48 hrs by propidium iodide staining-based flow cytometric method (reference value: 30.49%); format: functional

CCOP(=O)(Cc1ccc(/N=C/c2cc3cc(C)ccc3[nH]c2=O)cc1)OCC
Activity (HepG2 [1]): Active | Activity (HepG2 [2]): Active | Activity (HepG2 [3]): 0.57% | Activity (HepG2 [4]): Dose-dependent effect | Activity (HepG2 [5]): Dose-dependent effect | Activity (HepG2 [6]): Active | Activity (HepG2 [7]): 34.68% | Activity (HepG2 [8]): Active | Activity (HepG2 [9]): Active | Activity (HepG2 [10]): Dose-dependent effect | Activity (HepG2 [11]): 34.38% | Activity (HepG2 [12]): 9.24% | Activity (HepG2 [13]): 30.01%
